HNF4A DNA FP: change in binding of human HNF4 alpha to DNA. HNF4a-FITC DNA binding, fluorescence polarization, 1 h. activity change, % at 10 µM. P41235. 360,000 tested, 0.3% active; in the data active = activity change above about 30%, passing the limit was not always enough
Target sequence (P41235 whole entry, looked up): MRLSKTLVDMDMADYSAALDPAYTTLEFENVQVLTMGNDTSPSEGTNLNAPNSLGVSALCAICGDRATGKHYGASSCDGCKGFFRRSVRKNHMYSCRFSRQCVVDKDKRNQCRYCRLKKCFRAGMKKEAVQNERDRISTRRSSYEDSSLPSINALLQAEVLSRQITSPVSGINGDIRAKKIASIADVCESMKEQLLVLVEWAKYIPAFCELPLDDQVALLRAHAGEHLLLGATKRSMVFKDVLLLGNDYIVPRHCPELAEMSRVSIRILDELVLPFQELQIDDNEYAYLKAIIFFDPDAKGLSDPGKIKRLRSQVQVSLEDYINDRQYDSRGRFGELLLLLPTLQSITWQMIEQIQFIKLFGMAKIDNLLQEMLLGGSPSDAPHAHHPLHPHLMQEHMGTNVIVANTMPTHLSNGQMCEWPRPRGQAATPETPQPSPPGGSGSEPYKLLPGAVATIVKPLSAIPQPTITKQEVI
Rpn11 block: inhibitors of human proteasome Rpn11. O00487. human 26S proteasome, Ub4-pepOG fluorescence polarization; 20S core pre-blocked with epoxomicin. inhibition, % at 20 µM. 360,000 tested, 0.59% active. AID 588493;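 active = inhibition at 20 µM, scaled to each plate's controls, above about 33%, limit read from the data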
TPT1 inh: blocks Candida albicans tRNA 2'-phosphotransferase; recombinant caTPT1, FP RNA substrate dephosphorylation; inhibition, % at 5 µM; 300,000 tested, 0.81% active; AID 1962;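 active = inhibition above the mean of all tested compounds plus 3 SD, set per screening campaign, cut at about 24% in these data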;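 also: plate controls were DMSO alone for no effect and ferristatin control at 100 nM for full effect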
CSN inh: blocks human CSN-mediated cullin deneddylation; Purified CSN, SCF-Nedd8-OG deneddylation, fluorescence polarization; inhibition, % at 12.5 µM; 360,000 tested, 0.38% active; AID 651999;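 active = pattern-corrected inhibition above about 35%, with an unprinted fluorescence ratio check between 0.5 and 1.5, limit read from the data, passing the limit was not always enough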;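 also: 0% = enzyme with substrate and 100% = substrate without enzyme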
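test system = HEK293T-derived human Csn5 enzyme | amount = 0.24 nM Csn5 enzyme, final concentration | medium = Tris/NaCl/DTT buffer, pH 7.5 | schedule = 90 min reaction at room temperature | signal = FP | evaluation = inhibition of Csn5 cleavage, % | compound dosing = single dose of 12.5 µM compound with 0.25% DMSO | probe or stimulus = 10 nM SCFSkp2-Nedd8OG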
Myeloid diff 2: myeloid differentiation induction; AID 624256; calls only at 10 µM; ER-HoxA9 myeloid progenitors, lysozyme-GFP differentiation, flow cytometry; 360,000 tested, 1% active;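 active = normalized GFP-positive differentiation at or above the plate's own cutoff, the solvent-only control mean plus 3 SD; inconclusive = no clear call, values can overlap the other calls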;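 also: cells exposed to compound for four days before flow analysis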
Myeloid diff: myeloid differentiation induction | shares compounds with Myeloid diff 2 | ER-HoxA9 myeloid progenitors, GFP/Mac1 double-positive flow | calls only | 2,300 tested, 2% active;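 active = share of green or green-and-red cells above 9 and 9% in run 1 or 4 and 3% in run 2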
GFP autofluor: compound fluorescence in myeloid differentiation counter-screen; 2,300 tested, 7.4% active; shares compounds with Myeloid diff 2; fluorescence response, % (no concentration beside the values); ER-HoxA9 myeloid progenitors, no estrogen, GFP autofluorescence flow cytometry; vehicle wells 0%, positive control 100%;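 active = over 5% cells positive for green fluorescent reporter, or over 2% positive for both it and APC stain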;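 also: range taken on the double positive population between DMSO and positive control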
Starred values were filed as active, the others as inactive; i = inactive; u = inconclusive; x = no result given; + = active, no number. Only some compounds are listed: those with a hit (about 2.3% of all), similar ones and a draw of the others.

SMILES | HNF4A DNA FP | Rpn11 block | TPT1 inh | CSN inh | Myeloid diff 2 | Myeloid diff | GFP autofluor
COc1ccc(/C=C/C(O)=C2/C(=O)N(C)C3(C)CC2c2ccccc2O3)cc1 (stereo not drawn) | 3 | 0 | 1 | 1 | + | + | 0
COc1ccc(NS(=O)(=O)c2ccc3oc(SC4CCOC4=O)nc3c2)cc1 (stereo not drawn) | 0 | 4 | -1 | 3 | i | i | 0
O=C1N/C(=C/c2ccc(N3CCOCC3)cc2)C(=O)N1Cc1ccc(F)cc1 | -3 | 0 | -5 | 2 | i | x | x
Cc1cc(OCC(=O)Nc2cc(-c3nn4c(C)nnc4s3)ccc2C)ccc1Cl | 14 | 27 | 7 | 20 | i | x | x
Cc1nc2ccccc2n1CC(O)COCC1CC=CCC1 (stereo not drawn) | -4 | -6 | -2 | -5 | + | i | 0
Cc1cccc(C)c1OCc1cc(C(=O)N(C)CCc2ccccn2)no1 | -2 | 0 | 0 | 1 | i | x | x
O=C(CN1CCN(c2ccc(F)cc2)CC1)Nc1cc(C(F)(F)F)ccc1Cl | 1 | 2 | -1 | 1 | i | i | 1
CCn1cc(C(=O)O)c(=O)c2cc(F)c(N3CCN(C(=S)NC(=O)c4ccc(F)cc4)CC3)cc21 | -2 | 0 | 3 | -2 | i | x | x
CCCOc1ccc(Cc2nn3c(=O)/c(=C/c4ccco4)sc3nc2=O)cc1 | -16 | -1 | -2 | 13 | i | i | 0
C[C@@H]1CN([C@H](C)CO)C(=O)c2cc(Br)cnc2O[C@H]1CN(C)C | -6 | 6 | x | 2 | i | x | x
COc1ccc(Cc2nnc(NC(=O)C3CCCO3)s2)cc1OC (stereo not drawn) | 2 | 0 | 1 | 4 | + | i | 0
CCc1ccc(OCC(=O)NCc2ccco2)c(Br)c1 | 2 | -5 | 1 | -2 | i | i | 0
Cc1c(N=C/C=C2\N(C)c3ccccc3C2(C)C)c(=O)n(-c2ccccc2)n1C | 1 | 4 | 1 | -2 | i | x | x
COc1ccc2cc(C(C)c3nc4ccccc4c(=O)n3N)ccc2c1 (stereo not drawn) | -1 | -5 | 4 | 0 | + | i | 0
O=[N+]([O-])c1ccc(NN=Cc2ccccc2O)nc1 | 10 | 3 | x | -2 | u | x | x
O=C(NCc1ccccn1)c1cc(-c2ccccc2)nc2ccccc12 | 1 | -4 | 3 | -2 | i | x | x
CC(C)(C)OC(=O)C[C@@H]1C/C=C\C[C@H](CC(=O)N(CCO)Cc2ccccc2)C(=O)NCCOC1=O | -1 | 3 | x | 0 | i | x | x
Cc1c(NC(=O)NC(=O)c2ccc(F)cc2)c(=O)n(-c2ccccc2)n1C | -2 | -2 | 0 | -3 | i | x | x
COc1ccccc1C(=O)COC(=O)c1cc(=O)[nH]c2ccccc12 | -4 | -3 | 0 | 3 | i | x | x
COc1ccc(C(CNC(=O)C(C)Oc2ccc(Br)cc2)N2CCCCC2)cc1 (stereo not drawn) | 2 | -80 | x | -7 | i | x | x
Cc1ccc(-n2c(O)c(C=Nc3ccccc3-c3n[nH]c(=S)[nH]c3=O)c3ccccc3c2=O)cc1C | -2 | 7 | x | 10 | i | i | 0
COc1cc(CNCCc2c[nH]c3ccccc23)ccc1OCc1ccc(F)cc1 | 1 | 2 | 1 | -3 | i | i | 0
CC(OC(=O)c1ccc(NC(=O)CC#N)cc1)C(=O)NC(c1ccccc1)c1ccccc1 (stereo not drawn) | 8 | 18 | x | 6 | i | i | 1
CC(=O)c1c(C)n(CC(=O)NCc2ccc3c(c2)OCO3)c2ccccc12 | 0 | 3 | -2 | -1 | + | i | 98*
Nc1nc(SCC(=O)NCC2CCCO2)[nH]c(=O)c1NC(=O)c1ccc(F)c(F)c1 (stereo not drawn) | 1 | 1 | 0 | -1 | i | x | x
SMILES | HNF4A DNA FP | Rpn11 block | TPT1 inh | CSN inh | Myeloid diff 2 | Myeloid diff | GFP autofluor
CC(C)CC(N)c1csc(Nc2ccccn2)n1 (stereo not drawn) | 2 | -11 | x | 3 | i | x | x
O=C(CN1C(=O)C2CCCCC2C1=O)N1CCN(c2ccc(F)cc2)CC1 (stereo not drawn) | 4 | 0 | 0 | 5 | + | i | 0
CCOC(=O)C1=C(C)N=c2s/c(=C\c3ccc(OCC(=O)O)cc3)c(=O)n2C1c1ccccc1OC (stereo not drawn) | 8 | 35 | 23 | 4 | i | x | x
O=C(CC1Nc2ccccc2NC1=O)NCCc1ccccc1 (stereo not drawn) | 7 | 34 | -6 | 3 | i | x | x
O=C(COC(=O)c1ccc([N+](=O)[O-])s1)NCc1ccccc1 | 0 | 3 | 0 | 2 | i | x | x
CCOC(=O)c1ccccc1NC(=O)C1CC(=O)N(C2CCCC2)C1 (stereo not drawn) | -2 | -2 | x | -5 | i | x | x
C/C(=N\NC(=O)COc1ccc([N+](=O)[O-])cc1)c1ccco1 | -2 | -6 | x | -3 | i | x | x
CN(C)S(=O)(=O)Oc1ccsc1C(=O)Nc1cccc(Cl)c1Cl | 4 | 9 | -3 | -2 | i | i | 0
Cc1cc(C)cc(NC(=S)NCC2CCCO2)c1 (stereo not drawn) | 1 | -3 | -5 | -2 | i | i | 0
Cc1c(C(=O)NNC(=S)Nc2ccc(S(N)(=O)=O)cc2)oc2ccccc12 | -1 | -4 | 1 | 4 | i | i | 1
COc1ccc(N=c2oc3c(OC)cccc3cc2C(=O)NCc2ccco2)cc1OC | 1 | 25 | 3 | 4 | i | x | x
COc1ccc(-n2c(N)c(C(=O)NCC3CCCO3)sc2=S)cc1 (stereo not drawn) | -3 | -2 | -11 | -1 | + | i | 0
CN(C)CCN(C(=O)C1=COCCO1)c1nc2ccc(F)cc2s1 | -1 | 0 | -2 | -5 | i | x | x
O=C(COC(=O)c1cnccn1)c1ccc2ccccc2c1 | 3 | 0 | -2 | -6 | i | i | 0
NC(=O)c1ccc(N2CCN(c3ccccc3F)CC2)c([N+](=O)[O-])c1 | -1 | 8 | 0 | 0 | i | i | 1
O=[N+]([O-])c1cccc(/C(=N/N=C/c2ccccc2Br)C23CN4CN(CN(C4)C2)C3)c1 | 0 | 3 | -8 | 2 | + | i | 0
COC(=O)c1cn(NC(=O)c2ccc([N+](=O)[O-])cc2Cl)c(=O)c2ccccc12 | -1 | 8 | 8 | -8 | + | i | 1
C=C(C)c1cccc(C(C)(C)NC(=O)N2CCC(C)CC2)c1 | -1 | -4 | -1 | -2 | i | x | x
COC(=O)c1c(NC(=O)CCS(=O)(=O)c2ccccc2)sc2c1CCN(C)C2 | 14 | 15 | 3 | -1 | i | x | x
CCCc1cc(=O)oc2cc(OCC(=O)NCc3cccs3)ccc12 | 5 | 0 | -1 | 8 | i | x | x

Screens (PubChem)
